Experimental findings from ChEMBL document CHEMBL4033794, “Discovery of Trifluoromethyl Glycol Carbamates as Potent and Selective Covalent Monoacylglycerol Lipase (MAGL) Inhibitors for Treatment of Neuroinflammation” (J Med Chem, 2018) are described below.

Series [1] is filed under the species Mus musculus. Particulars: C57BL6J, 1 mg/kg.
Series [2] can be described thus: Half life in non-human primate at 1 mg/kg, iv administered via cephalic vein measured up to 24 hrs post dose by HPLC-MS/MS analysis. It counts as ADME, organism-based, Macaca mulatta. Particulars: rhesus monkey, in vivo. Put shortly: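 Fasted male non-human primates (n = 2), fed ~1 h post-dose; 1 mg/kg IV bolus via saphenous or cephalic vein in 3% DMA/10% Solutol HS15/10% Miglyol/77% of 20% SBECD, 0.5 mL/kg. Femoral blood pre-dose and 0.083–24 h; plasma HPLC-MS/MS; non-compartmental analysis.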

Series [3] in a line: Apprent permeability in RRCK cells. It counts as ADME, cell-based, Canis lupus familiaris, MDCKII-LE. The note with it: dog, MDCK.
For series [4], the system named is Mus musculus. As to the kind of experiment: Anti-inflammatory activity in C57BL6J mouse assessed as reduction in LPS-induced IL-1beta levels in brain at 1 mg/kg, sc administered 30 mins after LPS challenge measured at 4 hrs post LPS challenge. It counts as functional, organism-based.
Series [5] is described as follows: Intrinsic clearance in human liver microsomes. It counts as ADME, microsome. Particulars: read-out: CLH. A digest of the protocol:
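Substrate depletion in human liver microsomes; intrinsic clearance scaled to mL/min/kg.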
Background: Microsomes from liver hold many membrane-bound enzymes, among them those of drug oxidation.

Series [6] can be described thus: Drug metabolism in human hepatocytes assessed as glucuronide conjugate formation. It counts as ADME, cell-based, Hepatocyte.
Series [7] in a line: Intrinsic clearance in human hepatocytes. It counts as ADME, cell-based, Hepatocyte. Particulars: read-out: CLH. Put shortly: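 Substrate depletion in cryopreserved human hepatocytes; scaled intrinsic clearance in mL/min/kg.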
The target in the next series is CYP2C9 (Homo sapiens, UniProt P11712). In words: Inhibition of CYP2C9 (unknown origin) at 3 uM. It counts as ADME. A digest of the protocol:
(§1)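 Competitive inhibition screen of CYP3A4, 2D6, 2C9, 2C8 and 1A2 using isoform-relevant probe substrates, compound at 3 μM.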

The subject of series [8] is Mus musculus. In words: Anti-inflammatory activity in C57BL6J mouse assessed as reduction in LPS-induced PGE2 levels in brain at 1 mg/kg, sc administered 30 mins after LPS challenge measured at 4 hrs post LPS challenge by LC-MS/MS analysis. It counts as functional, organism-based. Put shortly: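 Mice given LPS 20 mg/kg IP or saline, then 1 mg/kg SC compound or vehicle 30 min later; brains collected 4 h post-LPS, homogenized in pH 2.0 PMSF/NH4OAc buffer, spiked with d4-PGE2 internal standard, acetonitrile-extracted, and PGE2 quantified by LC-MS/MS.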

Series [9] relates to Mus musculus. As to the kind of experiment: Time at which unbound brain concentration stays above in vitro MAGL IC50 in C57BL6J mouse at 1 mg/kg, sc up to 24 hrs post dose. A digest of the protocol: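 Male C57BL6J mice dosed 1 mg/kg SC in DMSO:Cremophor:saline 5:5:90, 10 mL/kg; plasma and brain taken at 0.5, 1, 2, 4, 8, 12, 24 h. Drug measured in plasma and cerebellum; 2-AG and arachidonic acid in brain hemisphere, compared with vehicle-treated mice.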

Series [10] concerns Mus musculus. As to the kind of experiment: Anti-inflammatory activity in C57BL6J mouse assessed as reduction in LPS-induced TNFalpha levels in brain at 1 mg/kg, sc administered 30 mins after LPS challenge measured at 4 hrs post LPS challenge. It counts as functional, organism-based. A digest of the protocol: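 LPS 20 mg/kg IP or saline, then 1 mg/kg SC compound or vehicle at 30 min; hemi-brains taken at 4 h, homogenized in PBS with protease inhibitors, spun 100,000 rcf 45 min at 4°C; IL-1β and TNFα measured by Meso Scale electrochemiluminescence panel, with protein measured by BCA.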

A short description of series [11]: Intrinsic clearance in human hepatocytes in presence of CYP inhibitor ABT. It counts as ADME, cell-based, Hepatocyte. Particulars: with ABT (CYP inhibitor), concentration not stated, read-out: CLH. Put shortly: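 Cryopreserved human hepatocyte substrate-depletion assay run with ABT present; scaled intrinsic clearance in mL/min/kg.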
Series [12] is filed under the species Mus musculus. Particulars: C57BL6J, 1 mg/kg. This is another data set of the same source.
The nature of series [13]: Plasma clearance in Beagle dog at 1 mg/kg, iv administered via cephalic vein measured up to 24 hrs post dose by HPLC-MS/MS analysis. It counts as ADME, organism-based, Canis lupus familiaris. A digest of the protocol:
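Fasted male beagles (n = 2), fed ~4 h post-dose, given 1 mg/kg IV bolus via cephalic vein in 3% DMA/10% Solutol HS15/10% Miglyol/77% of 20% SBECD, 0.5 mL/kg. Jugular blood pre-dose and 0.083–24 h; plasma HPLC-MS/MS; non-compartmental analysis.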

The target of another series is T1, CYP2C8 (Homo sapiens, UniProt P10632).
T1 sequence (P10632 whole entry): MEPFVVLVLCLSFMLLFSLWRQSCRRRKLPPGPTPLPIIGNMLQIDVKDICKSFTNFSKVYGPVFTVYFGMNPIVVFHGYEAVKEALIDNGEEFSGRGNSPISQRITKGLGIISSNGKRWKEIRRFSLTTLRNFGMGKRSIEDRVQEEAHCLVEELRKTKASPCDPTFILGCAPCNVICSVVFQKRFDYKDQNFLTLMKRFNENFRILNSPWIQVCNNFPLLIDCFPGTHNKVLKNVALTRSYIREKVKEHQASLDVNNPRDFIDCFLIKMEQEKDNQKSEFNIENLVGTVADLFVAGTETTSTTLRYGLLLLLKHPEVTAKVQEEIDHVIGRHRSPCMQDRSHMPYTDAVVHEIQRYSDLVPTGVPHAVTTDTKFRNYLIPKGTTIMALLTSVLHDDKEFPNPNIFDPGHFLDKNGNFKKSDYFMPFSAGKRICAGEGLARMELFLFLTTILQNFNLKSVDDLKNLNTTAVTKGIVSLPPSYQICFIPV
In words: Inhibition of CYP2C8 (unknown origin) at 3 uM. It counts as ADME. Put shortly: as §1

The next series deals with T2, CYP1A2 (Homo sapiens, UniProt P05177).
T2 sequence (P05177 whole entry): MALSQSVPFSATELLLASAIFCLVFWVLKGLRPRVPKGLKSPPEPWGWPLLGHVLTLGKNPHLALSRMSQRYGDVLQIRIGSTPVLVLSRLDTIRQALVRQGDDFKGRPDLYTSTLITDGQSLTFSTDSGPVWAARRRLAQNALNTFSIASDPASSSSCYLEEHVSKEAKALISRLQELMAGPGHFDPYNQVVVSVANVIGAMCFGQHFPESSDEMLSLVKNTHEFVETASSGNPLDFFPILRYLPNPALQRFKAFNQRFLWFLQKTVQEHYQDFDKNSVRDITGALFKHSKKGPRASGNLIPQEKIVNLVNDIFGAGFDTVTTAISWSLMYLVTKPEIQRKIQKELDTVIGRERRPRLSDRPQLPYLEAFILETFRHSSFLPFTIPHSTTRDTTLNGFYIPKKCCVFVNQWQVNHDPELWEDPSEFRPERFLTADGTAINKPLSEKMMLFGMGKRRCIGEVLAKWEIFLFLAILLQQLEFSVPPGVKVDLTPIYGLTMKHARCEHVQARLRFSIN
As to the kind of experiment: Inhibition of CYP1A2 (unknown origin) at 3 uM. It counts as ADME. A digest of the protocol: as §1

The source made the active and inactive calls. The calls are words filed in the database; no cut-off is given here. Some results are limits rather than exact numbers.

CYP2C9, sequence (P11712 whole entry, canonical isoform): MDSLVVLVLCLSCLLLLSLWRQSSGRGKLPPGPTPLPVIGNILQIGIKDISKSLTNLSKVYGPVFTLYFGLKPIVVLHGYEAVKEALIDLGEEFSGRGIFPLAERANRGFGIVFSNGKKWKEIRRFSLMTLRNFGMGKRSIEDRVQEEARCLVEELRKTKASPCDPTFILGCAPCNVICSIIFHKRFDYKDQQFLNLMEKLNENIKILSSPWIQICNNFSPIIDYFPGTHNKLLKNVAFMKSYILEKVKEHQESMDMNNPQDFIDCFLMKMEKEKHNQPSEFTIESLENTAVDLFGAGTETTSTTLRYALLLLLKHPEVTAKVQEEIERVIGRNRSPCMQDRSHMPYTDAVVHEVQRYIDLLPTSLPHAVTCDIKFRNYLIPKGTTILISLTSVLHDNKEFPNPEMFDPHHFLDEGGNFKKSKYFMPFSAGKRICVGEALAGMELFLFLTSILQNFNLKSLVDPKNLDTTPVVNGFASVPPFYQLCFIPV

On to `O=C(O[C@H](CO)C(F)(F)F)N1C[C@@H]2[C@H](C1)[C@H]2c1ccn(-c2ccc(F)cc2)n1`, for which the inhibition entry in the series listed under Mus musculus [1] and in the series filed under Mus musculus [12] was “Active” in each case. In series [2], the half-life (usually how long it takes for the measured level to halve) is 1.7 h. Also, the Papp (commonly the rate of passage across a membrane or cell layer, normalised by area and donor concentration) in [3] is 21 ×10⁻⁶ cm/s. Also, the outcome in the series with Mus musculus [4], in the series with Mus musculus [8] and with Mus musculus [10] was Active. Besides, the CLint scaled in [5] was less than 8 mL/min/kg; in series [7], 52 mL/min/kg; in [11], 37 mL/min/kg. In series [6], the Drug metabolism result is reported as “Metabolite_Detected”. Further, the inhibition at 3 µM against CYP2C9, at CYP2C8 and against CYP1A2 was less than 10% throughout. In addition, the Time with Mus musculus [9] was found to be 2 h. Further, the clearance (in general, the volume of plasma or blood freed of the substance per unit of time) in series [13] was found to be 21 mL/min/kg.
